In the library only some 4.6% were active in any assay of this set; here they are far more common.
HDAC3 inhib = HDAC3 deacetylase inhibitors, primary screen, biochemical, fluorescence, cell-free homogeneous; Histone deacetylase 3 (Homo sapiens), O15379; AID 2718, 2010; inhibition, % at 8.3 µM; recombinant HDAC3, fluorogenic peptide/trypsin coupled; 0.15% of 320,000 active; in the data active = inhibition above about 26%, passing the limit was not always enough
UCH37 DUB inh = inhibitors of human UCH37 deubiquitinase, primary screen, biochemical, Ub-AMC cleavage, fluorescence; Ubiquitin carboxyl-terminal hydrolase isozyme L5 (Homo sapiens), Q9Y5K5; purified proteasome/UCH37; inhibition, % (no concentration beside the values); 0.33% of 330,000 active;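 active = mean inhibition over replicate wells above about 20%, limit read from the data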;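 note: 0% = compound-free wells with enzyme and 100% = wells lacking proteasome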
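Material: Human UCH37 enzyme supplied as purified proteasome complex | Schedule: 30 min preincubation with enzyme, 25 min cleavage at room temperature | Detection: AMC fluorescence 355/460 nm | Measure: % inhibition of Ub-AMC cleavage fluorescence | Controls: Wells without proteasome as full block, compound-free enzyme plus substrate as uninhibited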
PfM18AAP inh-1 = PfM18AAP inhibitors, malaria aminopeptidase, primary screen, biochemical, QFRET, recombinant enzyme; M18 aspartyl aminopeptidase (Plasmodium falciparum 3D7); 1.2% of 290,000 active; H-Glu-NHMec fluorogenic cleavage; inhibition, % at 7.35 µM;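 active = inhibition above the campaign mean inhibition over all tested compounds plus 3 SD, cut at about 28% in these data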;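 note: 0% = plate median of test compound wells and 100% = 2 mM ZnCl2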
ALR inh = inhibitors of human ALR sulfhydryl oxidase, primary screen, biochemical, H2O2 detection, HRP-luminol luminescence, single point. FAD-linked sulfhydryl oxidase ALR (Homo sapiens), P55789. purified ALR, DTT oxidation. inhibition, % (no concentration beside the values). 3.8% of 290,000 active;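 active = mean replicate inhibition above about 79%, with every replicate also reaching it, limit read from the data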
FAS TE block = FAS thioesterase domain inhibitors, primary screen, biochemical, fluorescence intensity, uHTS; recombinant FAS-TE, OMFH fluorogenic substrate, fluorescence endpoint; 0.67% of 360,000 active; inhibition, % at 15 µM; AID 602261, 2012;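 active = compounds whose normalised, plate-corrected inhibition of enzyme fluorescence in the single-dose primary screen is 50% or more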;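 note: 0% = DMSO with enzyme and 100% = substrate without enzyme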
Rtt109 HAT inh = inhibitors of C. albicans Rtt109/Vps75 HAT, primary screen, biochemical, ThioGlo CoA-SH fluorescence, plate reader. Histone acetyltransferase RTT109 (Candida albicans (strain SC5314 / ATCC MYA-2876)), …. purified Rtt109/Vps75, 4 h. inhibition, % at 34.9 µM. 0.16% of 330,000 active. AID 540336, 2011;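 active = inhibition of at least 50% in every replicate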
PfM18AAP inh-2 = PfM18AAP inhibitors, malaria aminopeptidase, confirmation, biochemical, QFRET, recombinant enzyme, triplicate; shares compounds with PfM18AAP inh-1; H-Glu-NHMec fluorogenic cleavage; inhibition, % at 7.35 µM; 28% of 2,400 active;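 active = mean inhibition over replicate wells above the hit cutoff set for the earlier primary screen, cut at about 29% in these data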;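 note: 0% = median of test compound wells and 100% = 2 mM ZnCl2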
CTSL1 confirm = cathepsin L1 inhibitors, retest, confirmation, counter-screen for PFM18AAP inhibitor project, biochemical, QFRET, triplicate; purified cathepsin L1, Z-Leu-Arg-MCA fluorescence; shares compounds with PfM18AAP inh-1; 2,400 tested, under 10 active; inhibition, % at 5.96 µM;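 active = average inhibition across replicates above the hit cutoff set in the earlier primary screen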;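 note: 0% = median of test compound wells and 100% = Z-Phe-Ala-diazomethylketone 1 µM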
An asterisk follows results filed as active; ? = inconclusive; nt = not tested or not shown.

SMILES	HDAC3 inhib	UCH37 DUB inh	PfM18AAP inh-1	ALR inh	FAS TE block	Rtt109 HAT inh	PfM18AAP inh-2	CTSL1 confirm
Cc1ccsc1C=NNc1nc2ccccc2s1	nt	-3	nt	nt	nt	nt	nt	nt
O=C(NN=Cc1ccc(O)c(O)c1)NC12CC3CC(CC(C3)C1)C2	nt	3	nt	nt	nt	nt	nt	nt
CCn1c(COc2ccccc2)nc2ccccc21	-8	2	-5	-3	-2	2	nt	nt
Cc1csc(/C(=N/OC(=O)c2ccco2)C(N)=O)n1	28*	nt	51*	97*	15	1	9	-5
O=C(Cc1ccc2c(c1)OCCO2)c1c(O)cc(O)cc1O	8	-2	39*	27	-2	nt	28	1
O=C(C=NO)NCCCNCc1ccccc1	nt	0	nt	nt	nt	nt	nt	nt
O=C(CSc1ncn[nH]1)OCN1C(=O)c2ccccc2C1=O	-3	1	85*	6	-6	7	88*	-13
CCOc1ccc(S(=O)(=O)NN=C2CC(c3ccccc3)Oc3ccccc32)cc1 (stereo unspecified)	nt	5	nt	nt	nt	nt	nt	nt
COc1cccc(C=NN2CCOCC2)c1O	nt	6	nt	nt	nt	nt	nt	nt
O=c1[nH]c2cc3c(cc2cc1CN(CCN1CCOCC1)C(=S)NCC1CCCO1)OCO3 (stereo unspecified)	-5	-172	41*	-3	-3	12	-36	0
Oc1ccc(/C=N/N2CCCCC2)c(O)c1O	7	nt	48*	64	-5	4	1	-8
CC1Cc2ccccc2N1C(=O)c1ccc(N2CCCCC2)c([N+](=O)[O-])c1 (stereo unspecified)	nt	1	-2	nt	16	-2	nt	nt
O=C(CSc1nc2ccccc2s1)Nn1cnnc1	-5	7	69*	99*	-6	21	57*	3
CN(C)c1ccc(C2Nc3cccc4cccc(c34)N2)cc1	1	-3	37*	-129	11	5	-11	-5
O=C(O)c1ccc(N2C(=O)CC(SC(=NCc3ccc4c(c3)OCO4)Nc3ccccc3)C2=O)cc1 (stereo unspecified)	-6	-2	-11	-3	4	16	nt	nt
O=S(=O)(NNc1cccc(Cl)n1)c1ccc(Cl)cc1	nt	2	72*	nt	0	-5	49*	-1
COc1ccc(NC(=O)c2ccc3c(SCC(=O)O)c4c(nc3c2)CCCC4)c(OC)c1	5	6	1	nt	-4	21	nt	nt
N#Cc1c(C(F)(F)F)cc(-c2ccco2)nc1SCc1ccncc1	-3	-86	44*	nt	18	-4	-43	7
CCn1ncc(C=NNC(=O)c2cc(-c3ccc(C)cc3C)nc3ccccc23)c1C	nt	-1	nt	nt	nt	nt	nt	nt
C=CCc1cccc(C=NNC(=O)C(C)Nc2ccc(C)cc2)c1O (stereo unspecified)	nt	2	nt	nt	nt	nt	nt	nt
O=C1Nc2ccccc2/C1=N\N=C\c1ccc(O)c(O)c1	8	nt	48*	99*	-4	11	47*	11
Cc1ccc(Nc2nc(-c3ccccc3)c(CC(=O)O)s2)cc1	-5	7	11	0	-4	nt	nt	nt
CC(=O)c1c(-c2ccccc2)[nH]c2ccccc12	-9	3	-1	-9	4	6	nt	nt
COc1ccc(C)c2sc(N(CCCN(C)C)C(=O)c3ccc(S(=O)(=O)N4CCc5ccccc5C4)cc3)nc12	4	-15	nt	-24	18	?	nt	nt
O=C(CN1C(=O)CSC1=O)N1CCCCC1	2	2	0	6	0	2	nt	nt
SMILES	HDAC3 inhib	UCH37 DUB inh	PfM18AAP inh-1	ALR inh	FAS TE block	Rtt109 HAT inh	PfM18AAP inh-2	CTSL1 confirm
COc1cc(/C=C/c2cc(C(=O)O)c3ccccc3n2)cc(OC)c1O	6	nt	51*	99*	-8	0	18	2
FC(F)(F)c1ccc(Cl)c(NC(=S)NN=Cc2ccccc2C(F)(F)F)c1	nt	6	nt	nt	nt	nt	nt	nt
CCn1c(=Nc2ccc(N3CCOCC3)cc2)ccc2ccccc21	-1	8	-17	67	-3	-9	nt	nt
Cc1c(C(=O)c2ccc(Cl)c([N+](=O)[O-])c2)c2ccccn2c1CCC#N	5	6	4	40	24	26	nt	nt
CC(=O)N(C)Cc1ccc(C(=O)CSc2nnc(C3CC3)n2C2CC2)cc1	0	1	nt	46	-2	6	nt	nt
Cc1cc(C)c(S(=O)(=O)Nc2ccc(O)c(Sc3ncn[nH]3)c2)cc1C	5	6	52*	49	-26	8	22	2
O=C(NNc1cccc(Cl)n1)Nc1ccccc1	-7	2	59*	-1	-3	1	43*	0
CCN(CC)CCNC(=O)C(=NO)c1ccccn1	nt	4	nt	nt	nt	nt	nt	nt
CN(C(=NS(=O)(=O)c1ccccc1)c1ccccc1)S(=O)(=O)c1ccccc1	nt	2	nt	nt	nt	nt	nt	nt
Cc1ccc(S(=O)(=O)Oc2ccccc2C=NNc2ccc(C(=O)O)cc2)cc1	nt	4	nt	nt	nt	nt	nt	nt
Cc1cccc(C(=O)NNC(=O)c2c(-c3ccccc3Cl)noc2C)c1O	2	2	39*	21	0	-5	-4	0
Cc1snc2sc(C(=O)c3ccc(F)cc3)c(N)c12	2	4	41*	-4	-3	3	-38	5
Cc1ccccc1CSc1nnc(-c2ccccn2)n1C	1	2	-4	-2	-3	nt	nt	nt
CCOc1cc(C2C(C(=O)c3ccccc3)=C(C(=O)OC)Nc3nnnn32)ccc1O (stereo unspecified)	-1	3	18	17	-1	2	nt	nt
CCN(CC)C(=O)c1csc(Nc2cccc3ccccc23)n1	-1	2	32*	-78	4	3	-18	4
COc1ccc(-c2nn(-c3ccccc3)cc2/C=N/Nc2cccc(C(=O)O)c2)cc1	nt	nt	33*	nt	15	19	-25	2
Cc1nc(/C(=N/O)C(N)=O)cs1	-1	nt	48*	3	-10	-3	38*	-1
Cc1cccnc1Nc1nc(-c2ccc(O)cc2)cs1	1	4	34*	38	2	6	30*	3
O=[N+]([O-])c1ccc(N2CCN(c3ccc(O)cc3)CC2)cn1	2	11	41*	nt	1	6	2	-1
Oc1ccc(Cl)cc1C=NN1CCCCCC1	nt	2	nt	nt	21	10	nt	nt
N=c1c(S(=O)(=O)c2ccccc2)cc2c(=O)n3ccccc3nc2n1CCCN1CCOCC1	-32	-93	34*	0	4	-2	-30	-4
Cn1c(=O)[nH]c(=O)c2c1nc(N1CCOCC1)n2CCc1ccccc1	-4	4	4	0	-1	0	nt	nt
COc1cccc(C(=O)NCC(=O)NN=C(C)/C=C/c2ccccc2)c1	nt	5	nt	nt	nt	nt	nt	nt
CN(N=Cc1ccc2c(c1)OCO2)c1nc(N2CCOCC2)nc(N2CCOCC2)n1	nt	10	nt	nt	nt	nt	nt	nt
Cc1ccc(CSCC(=O)NCc2ccc3c(c2)OCO3)cc1	1	4	2	-6	2	8	nt	nt
COc1ccc(/C(C)=N\Nc2nc(-c3ccccc3)cc(=O)[nH]2)cc1	-1	nt	40*	-1	-14	-1	-31	5

Screening data: PubChem BioAssay, several laboratories
